Measured values reported in ChEMBL document CHEMBL1140995, “Synthesis and biological evaluation of aminomethylphenol derivatives as inhibitors of the murine GABA transporters mGAT1-mGAT4” (Eur J Med Chem, 2008).

Columns and labels:
[1] = target: Sodium- and chloride-dependent GABA transporter 1 (Mus musculus, UniProt P31648); assay: Inhibition of [3H]GABA uptake at mouse GAT1 expressed in HEK cells; assay type: cell-based, HEK293
GABA transporter 3 = target: T1, GABA transporter 3 (Mus musculus, UniProt P31649); assay: Inhibition of [3H]GABA uptake at mouse GAT3 expressed in HEK cells; assay type: cell-based, HEK293
T1 sequence (P31649 whole entry): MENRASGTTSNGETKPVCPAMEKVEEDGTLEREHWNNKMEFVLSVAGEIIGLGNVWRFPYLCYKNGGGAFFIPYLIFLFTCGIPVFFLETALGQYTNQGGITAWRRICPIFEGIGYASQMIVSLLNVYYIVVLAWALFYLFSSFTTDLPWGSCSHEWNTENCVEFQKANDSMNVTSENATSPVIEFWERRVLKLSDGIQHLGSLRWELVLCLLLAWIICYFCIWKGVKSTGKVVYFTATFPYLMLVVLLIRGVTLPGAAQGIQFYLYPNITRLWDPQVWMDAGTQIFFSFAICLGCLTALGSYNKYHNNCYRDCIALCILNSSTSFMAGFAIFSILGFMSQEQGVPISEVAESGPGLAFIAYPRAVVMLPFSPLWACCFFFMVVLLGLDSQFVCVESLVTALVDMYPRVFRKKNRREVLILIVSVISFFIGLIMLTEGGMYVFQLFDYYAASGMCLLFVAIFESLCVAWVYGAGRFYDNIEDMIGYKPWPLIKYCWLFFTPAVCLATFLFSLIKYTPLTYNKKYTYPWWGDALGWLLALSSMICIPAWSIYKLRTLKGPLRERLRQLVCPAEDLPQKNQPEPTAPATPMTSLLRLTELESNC

GABA transporter 2 = target: T2, GABA transporter 2 (Mus musculus, UniProt P31651); assay: Inhibition of [3H]GABA uptake at mouse GAT2 expressed in HEK cells; assay type: cell-based, HEK293
T2 sequence (P31651 whole entry): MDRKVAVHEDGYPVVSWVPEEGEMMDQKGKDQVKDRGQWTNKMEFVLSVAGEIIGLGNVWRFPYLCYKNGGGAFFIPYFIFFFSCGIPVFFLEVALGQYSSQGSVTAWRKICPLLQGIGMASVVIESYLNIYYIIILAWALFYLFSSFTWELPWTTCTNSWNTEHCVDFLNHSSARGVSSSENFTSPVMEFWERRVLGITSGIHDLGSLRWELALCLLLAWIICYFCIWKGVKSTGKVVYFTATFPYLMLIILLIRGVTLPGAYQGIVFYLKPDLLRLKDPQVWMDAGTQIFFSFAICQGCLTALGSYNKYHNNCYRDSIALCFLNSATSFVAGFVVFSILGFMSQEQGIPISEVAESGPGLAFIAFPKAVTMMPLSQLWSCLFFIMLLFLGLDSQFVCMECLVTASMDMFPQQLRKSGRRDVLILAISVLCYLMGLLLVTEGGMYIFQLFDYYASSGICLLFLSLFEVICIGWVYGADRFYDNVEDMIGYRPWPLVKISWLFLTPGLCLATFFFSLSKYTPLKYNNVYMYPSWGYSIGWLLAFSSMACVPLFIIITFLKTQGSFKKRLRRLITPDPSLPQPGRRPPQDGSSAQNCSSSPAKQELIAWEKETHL
How it was run: (§1)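 Stable mGAT2-HEK cells were trypsinized, PBS-washed, and suspended in Krebs-Tris pH 7.2 at about 200,000 cells/well. Cells were preincubated 25 min at 37 °C with compound (1% DMSO), then exposed to 20 nM [³H]GABA plus 20 nM unlabeled GABA for 10 min.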

GABA transporter 4 = target: T3, GABA transporter 4 (Mus musculus, UniProt P31650); assay: Inhibition of [3H]GABA uptake at mouse GAT4 expressed in HEK cells; assay type: cell-based, HEK293
T3 sequence (P31650 whole entry): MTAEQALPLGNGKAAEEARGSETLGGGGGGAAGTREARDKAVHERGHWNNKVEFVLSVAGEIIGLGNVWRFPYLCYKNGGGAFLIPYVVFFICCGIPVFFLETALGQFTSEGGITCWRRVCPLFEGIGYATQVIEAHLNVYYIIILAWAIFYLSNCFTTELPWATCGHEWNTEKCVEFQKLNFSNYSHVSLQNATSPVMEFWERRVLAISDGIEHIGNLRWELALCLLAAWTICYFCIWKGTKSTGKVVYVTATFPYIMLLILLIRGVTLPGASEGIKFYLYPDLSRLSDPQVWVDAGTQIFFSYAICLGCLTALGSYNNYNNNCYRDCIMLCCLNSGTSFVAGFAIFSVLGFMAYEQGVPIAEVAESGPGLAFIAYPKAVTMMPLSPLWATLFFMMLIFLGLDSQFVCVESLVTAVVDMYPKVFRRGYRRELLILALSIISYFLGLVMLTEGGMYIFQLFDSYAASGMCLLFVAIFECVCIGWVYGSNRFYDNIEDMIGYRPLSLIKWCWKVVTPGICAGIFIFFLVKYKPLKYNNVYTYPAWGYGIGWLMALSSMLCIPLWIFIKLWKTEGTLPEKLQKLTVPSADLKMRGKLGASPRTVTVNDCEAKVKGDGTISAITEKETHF

[2] = target: T4, GABA transporter 4 (Mus musculus) (UniProt P31650); assay: Inhibition of [3H]GABA uptake at mouse GAT4 expressed in HEK cells assessed as remaining [3H]GABA uptake at 100 uM relative to control; assay type: cell-based; details: HEK293
T4 sequence (whole entry): T3 sequence (P31650 whole entry)
How it was run: (§2)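 Stably transfected HEK cells were trypsinized, washed in PBS, and resuspended in Krebs-Tris buffer pH 7.2 at about 100,000 cells/well. They were pre-equilibrated 25 min at 37 °C with compound in 1% DMSO, then given 8 nM [³H]GABA plus 32 nM unlabeled GABA for 4 min.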

[3] = target: T5, GABA transporter 2 (Mus musculus) (UniProt P31651); assay: Inhibition of [3H]GABA uptake at mouse GAT2 expressed in HEK cells assessed as remaining [3H]GABA uptake at 100 uM relative to control; assay type: cell-based; details: HEK293; how it was run: as §1
T5 sequence (whole entry): T2 sequence (P31651 whole entry)

[4] = target: Sodium- and chloride-dependent GABA transporter 1 (Mus musculus) (UniProt P31648); assay: Inhibition of [3H]GABA uptake at mouse GAT1 expressed in HEK cells assessed as remaining [3H]GABA uptake at 100 uM relative to control; assay type: cell-based; details: HEK293; how it was run: as §2
[5] = target: T6, GABA transporter 3 (Mus musculus) (UniProt P31649); assay: Inhibition of [3H]GABA uptake at mouse GAT3 expressed in HEK cells assessed as remaining [3H]GABA uptake at 100 uM relative to control; assay type: cell-based; details: HEK293; how it was run: as §2
T6 sequence (whole entry): T1 sequence (P31649 whole entry)

Compound	IC50 [1]	IC50 (GABA transporter 3; read-out: pIC50 (converted))	IC50 (GABA transporter 2)	IC50 (GABA transporter 4)	Activity [2]	Activity [3]	IC50 (GABA transporter 3; read-out: IC50)	Activity [4]	Activity [5]
COc1ccc(C(OCCNCc2ccc(F)c(O)c2F)(c2ccc(OC)cc2)c2ccc(OC)cc2)cc1	85.1 µM				82%	54%	10.2 µM		
COc1ccc(C(OCCNCc2c(F)cc(F)c(O)c2F)(c2ccc(OC)cc2)c2ccc(OC)cc2)cc1					64%	89%		87%	56%
COc1ccc(C(OCCNCc2ccccc2O)(c2ccc(OC)cc2)c2ccc(OC)cc2)cc1	26.9 µM	8.32 µM	11.7 µM	16.2 µM					
Oc1cccc(CNCCC=C(c2ccccc2)c2ccccc2)c1	28.8 µM	7.94 µM	17.8 µM	20.9 µM					
COc1ccc(C(OCCNCc2cccc(O)c2)(c2ccc(OC)cc2)c2ccc(OC)cc2)cc1	43.7 µM	9.55 µM	12.9 µM	7.76 µM					
Oc1cccc(CNCCC(c2ccccc2)c2ccccc2)c1	87.1 µM	38 µM	47.9 µM	50.1 µM					
COc1ccc(C(OCCNCc2cc(F)c(O)c(F)c2)(c2ccc(OC)cc2)c2ccc(OC)cc2)cc1					67%	64%		59%	51%
COc1ccc(C(OCCN2CCC[C@H](C(=O)O)C2)(c2ccc(OC)cc2)c2ccc(OC)cc2)cc1						56%			
CCCCCCCCCCCCNCc1ccccc1O	58.9 µM	18.6 µM	28.8 µM	63.1 µM					
Oc1c(F)cc(CNCCC=C(c2ccccc2)c2ccccc2)cc1F					76%	82%		70%	66%
Oc1ccccc1CNCCC(c1ccccc1)c1ccccc1	52.5 µM	24.5 µM	18.2 µM	25.1 µM					
Oc1ccccc1CNCCC=C(c1ccccc1)c1ccccc1	33.1 µM	7.76 µM	14.5 µM	14.8 µM					

Further compounds by falling IC50 [1], results first:

IC50 [1]	IC50 (GABA transporter 3; read-out: pIC50 (converted))	IC50 (GABA transporter 2)	IC50 (GABA transporter 4)	Activity [2]	Activity [3]	IC50 (GABA transporter 3; read-out: IC50)	Activity [4]	Activity [5]	Compound
25.7 µM	8.91 µM	20.9 µM	14.5 µM						COc1ccc(C(OCCNCc2ccc(OC)c(O)c2)(c2ccc(OC)cc2)c2ccc(OC)cc2)cc1
20.9 µM	5.62 µM	15.1 µM	25.1 µM						CCCCCCCCCCCCNCc1cccc(O)c1
18.6 µM	12 µM	19.5 µM	22.9 µM						COc1ccc(CNCCC=C(c2ccccc2)c2ccccc2)cc1O
13.5 µM	25.7 µM	490 µM	25.7 µM						O=C(O)C1=CCCNC1 [GUVACINE]
12.3 µM	2.69 µM	12.6 µM	8.71 µM						CCCCCCCCCCCCNCc1ccc(OC)c(O)c1
0.692 µM	195 µM	372 µM	275 µM						O=C(O)C1CCCN(CCC=C(c2ccccc2)c2ccccc2)C1 (configuration not stated)
0.148 µM	240 µM	631 µM	851 µM						O=C(O)C1=CCCN(CCON=C(c2ccccc2)c2ccccc2)C1
0.132 µM				73%	52%			64%	Cc1ccsc1C(=CCCN1CCC[C@@H](C(=O)O)C1)c1sccc1C [TIAGABINE]
